According to ChEMBL document CHEMBL3352788, “Characterization of selective exosite-binding inhibitors of matrix metalloproteinase 13 that prevent articular cartilage degradation in vitro” (J Med Chem, 2014):

Columns and labels:
Caspase-3 (Homo sapiens) = biological target: T1, Caspase-3 (Homo sapiens) (UniProt P42574); assay: Inhibition of recombinant human caspase 3 using DEVDAA substrate at up to 5 uM after 3 hrs
T1 sequence (whole entry): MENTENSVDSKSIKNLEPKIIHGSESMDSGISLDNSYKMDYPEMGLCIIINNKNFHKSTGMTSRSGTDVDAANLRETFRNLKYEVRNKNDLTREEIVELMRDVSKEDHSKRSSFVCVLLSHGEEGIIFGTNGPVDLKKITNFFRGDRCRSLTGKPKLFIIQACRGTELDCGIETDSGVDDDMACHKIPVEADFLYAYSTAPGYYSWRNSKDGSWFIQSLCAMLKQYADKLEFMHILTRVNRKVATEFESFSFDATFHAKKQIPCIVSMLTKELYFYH
Method in brief: (§1)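 Outsourced microfluidic protease panel. Compound was preincubated with each protease for 30 min at 25 °C, then peptide substrate was added for 3 h at 25 °C and quenched with SDS/EDTA/iodoacetate. Substrate-to-product conversion was measured on LabChip. Compounds were tested singly in a 12-point 3-fold dilution series, top 20 μM (5 μM for two reference compounds).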

Furin (Homo sapiens) = Furin (Homo sapiens) (UniProt P09958); assay: Inhibition of recombinant human furin using RRVKRSLD substrate at up to 5 uM after 3 hrs
Method in brief: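 In this microfluidic protease panel, enzyme and compound were preincubated 30 min at 25 °C. The peptide substrate was added and the reaction was incubated 3 h at 25 °C, then quenched (SDS, EDTA, iodoacetate). Activity was read as % substrate converted to product. Dose–response was singlicate, 12-point 3-fold dilutions spanning 5 μM to 0.028 nM. IC50 was the concentration leaving 50% activity relative to no-compound control.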

Caspase-5 (Homo sapiens) = biological target: T2, Caspase-5 (Homo sapiens) (UniProt P51878); assay: Inhibition of recombinant human caspase 5 using LEHDGP substrate at up to 5 uM after 3 hrs; method in brief: as §1
T2 sequence (whole entry): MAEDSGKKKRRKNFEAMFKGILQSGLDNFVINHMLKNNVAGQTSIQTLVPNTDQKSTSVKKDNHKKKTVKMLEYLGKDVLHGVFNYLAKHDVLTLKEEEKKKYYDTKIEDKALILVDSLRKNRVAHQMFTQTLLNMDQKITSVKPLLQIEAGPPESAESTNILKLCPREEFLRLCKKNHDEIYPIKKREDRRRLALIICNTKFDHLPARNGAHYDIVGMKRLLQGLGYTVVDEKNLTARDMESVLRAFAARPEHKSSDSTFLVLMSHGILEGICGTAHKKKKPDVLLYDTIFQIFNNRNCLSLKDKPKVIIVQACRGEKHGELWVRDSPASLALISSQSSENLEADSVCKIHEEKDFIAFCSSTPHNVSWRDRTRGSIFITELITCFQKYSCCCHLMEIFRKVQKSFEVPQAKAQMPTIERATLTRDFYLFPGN

Caspase-2 (Homo sapiens) = biological target: T3, Caspase-2 (Homo sapiens) (UniProt P42575); assay: Inhibition of recombinant human caspase 2 using DEVDAA substrate at up to 5 uM after 3 hrs; method in brief: as §1
T3 sequence (whole entry): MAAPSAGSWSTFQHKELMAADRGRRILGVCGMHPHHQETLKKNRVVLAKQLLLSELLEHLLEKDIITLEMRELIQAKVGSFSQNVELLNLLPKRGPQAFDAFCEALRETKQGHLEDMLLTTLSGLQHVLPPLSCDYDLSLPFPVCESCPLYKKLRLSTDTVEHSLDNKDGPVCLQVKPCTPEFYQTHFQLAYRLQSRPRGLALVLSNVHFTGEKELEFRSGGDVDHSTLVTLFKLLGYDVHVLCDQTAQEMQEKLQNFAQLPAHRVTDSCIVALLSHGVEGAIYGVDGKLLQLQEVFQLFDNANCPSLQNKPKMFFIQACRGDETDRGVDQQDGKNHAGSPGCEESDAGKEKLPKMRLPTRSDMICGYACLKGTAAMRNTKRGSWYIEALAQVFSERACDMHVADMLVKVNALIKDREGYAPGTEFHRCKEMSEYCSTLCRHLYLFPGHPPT

[1] = biological target: T4, Cathepsin K (Homo sapiens) (UniProt P43235); assay: Inhibition of recombinant human cathepsin K using HHQKLVFFAE substrate at up to 5 uM after 3 hrs; method in brief: as §1
T4 sequence (whole entry): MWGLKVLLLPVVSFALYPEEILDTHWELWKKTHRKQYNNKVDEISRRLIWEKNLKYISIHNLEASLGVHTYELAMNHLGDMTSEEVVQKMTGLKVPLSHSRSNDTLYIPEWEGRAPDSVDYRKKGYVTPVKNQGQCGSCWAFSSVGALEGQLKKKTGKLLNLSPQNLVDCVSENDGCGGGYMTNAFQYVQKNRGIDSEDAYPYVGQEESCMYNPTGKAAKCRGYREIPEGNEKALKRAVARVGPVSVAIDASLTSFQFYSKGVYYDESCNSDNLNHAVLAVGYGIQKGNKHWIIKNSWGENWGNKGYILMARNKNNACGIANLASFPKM

Caspase-1 (Homo sapiens) = biological target: T5, Caspase-1 (Homo sapiens) (UniProt P29466); assay: Inhibition of recombinant human caspase 1 using WEHDGPKR substrate at up to 5 uM after 3 hrs; method in brief: as §1
T5 sequence (whole entry): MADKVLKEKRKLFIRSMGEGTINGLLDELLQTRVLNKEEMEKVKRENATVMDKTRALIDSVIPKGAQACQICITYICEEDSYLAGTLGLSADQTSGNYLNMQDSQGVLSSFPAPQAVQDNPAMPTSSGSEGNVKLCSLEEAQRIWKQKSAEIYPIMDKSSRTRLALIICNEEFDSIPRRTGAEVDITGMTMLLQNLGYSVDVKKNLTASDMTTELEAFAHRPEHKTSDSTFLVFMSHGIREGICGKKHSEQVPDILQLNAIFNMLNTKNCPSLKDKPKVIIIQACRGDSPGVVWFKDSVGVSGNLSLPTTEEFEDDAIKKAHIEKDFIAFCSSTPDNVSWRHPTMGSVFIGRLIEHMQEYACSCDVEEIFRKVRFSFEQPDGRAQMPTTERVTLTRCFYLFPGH

Collagenase 3 [2] = biological target: T6, Collagenase 3 (Homo sapiens, UniProt P45452); assay: Inhibition of full-length recombinant human MMP-13 assessed as prevention of bovine type-2 collagen degradation at 10 uM after 18 hrs by cartilage explant assay
Method in brief: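 Bovine articular cartilage pieces (~3 mm2) were made nonviable by three freeze–thaw cycles in LN2 and trypsin-digested for 4 h to remove aggrecan. They were then incubated with 100 nM MMP-13 ± compound for 18 h at 37 °C, 5% CO2, in triplicate at a single concentration. Released collagen fragments were measured by C1,2C ELISA and normalized to undigested and MMP-13-digested controls.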

Cytochrome P450 3A4 = Cytochrome P450 3A4 (Homo sapiens, UniProt P08684); assay: Inhibition of CYP3A4 (unknown origin) using testosterone substrate; assay type: ADME
Method in brief: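 Reactions stopped with acetonitrile/0.1% formic acid plus labelled internal standard. Metabolite measured by LC-MS area ratio. IC50 by linear interpolation.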

Collagenase 3 [3] = biological target: T6, Collagenase 3; assay: Non-competitive inhibition of full-length recombinant human MMP-13 assessed as fTHP-15 substrate hydrolysis

Chain of Cytochrome P450 3A4 (P08684 whole entry): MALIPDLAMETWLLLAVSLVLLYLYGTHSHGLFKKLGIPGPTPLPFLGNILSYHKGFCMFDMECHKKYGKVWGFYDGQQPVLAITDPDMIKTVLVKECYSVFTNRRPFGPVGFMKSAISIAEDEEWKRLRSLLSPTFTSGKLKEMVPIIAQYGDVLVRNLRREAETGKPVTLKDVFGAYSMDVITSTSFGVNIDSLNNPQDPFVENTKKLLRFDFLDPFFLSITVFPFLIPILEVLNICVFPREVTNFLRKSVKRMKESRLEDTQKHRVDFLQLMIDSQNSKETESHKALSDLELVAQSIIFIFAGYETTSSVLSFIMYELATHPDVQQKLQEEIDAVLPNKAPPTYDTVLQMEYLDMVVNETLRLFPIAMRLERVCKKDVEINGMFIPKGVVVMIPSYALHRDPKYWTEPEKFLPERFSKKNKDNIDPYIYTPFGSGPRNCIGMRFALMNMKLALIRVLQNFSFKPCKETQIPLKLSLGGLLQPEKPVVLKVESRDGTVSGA
Chain of Furin (Homo sapiens) (P09958 whole entry): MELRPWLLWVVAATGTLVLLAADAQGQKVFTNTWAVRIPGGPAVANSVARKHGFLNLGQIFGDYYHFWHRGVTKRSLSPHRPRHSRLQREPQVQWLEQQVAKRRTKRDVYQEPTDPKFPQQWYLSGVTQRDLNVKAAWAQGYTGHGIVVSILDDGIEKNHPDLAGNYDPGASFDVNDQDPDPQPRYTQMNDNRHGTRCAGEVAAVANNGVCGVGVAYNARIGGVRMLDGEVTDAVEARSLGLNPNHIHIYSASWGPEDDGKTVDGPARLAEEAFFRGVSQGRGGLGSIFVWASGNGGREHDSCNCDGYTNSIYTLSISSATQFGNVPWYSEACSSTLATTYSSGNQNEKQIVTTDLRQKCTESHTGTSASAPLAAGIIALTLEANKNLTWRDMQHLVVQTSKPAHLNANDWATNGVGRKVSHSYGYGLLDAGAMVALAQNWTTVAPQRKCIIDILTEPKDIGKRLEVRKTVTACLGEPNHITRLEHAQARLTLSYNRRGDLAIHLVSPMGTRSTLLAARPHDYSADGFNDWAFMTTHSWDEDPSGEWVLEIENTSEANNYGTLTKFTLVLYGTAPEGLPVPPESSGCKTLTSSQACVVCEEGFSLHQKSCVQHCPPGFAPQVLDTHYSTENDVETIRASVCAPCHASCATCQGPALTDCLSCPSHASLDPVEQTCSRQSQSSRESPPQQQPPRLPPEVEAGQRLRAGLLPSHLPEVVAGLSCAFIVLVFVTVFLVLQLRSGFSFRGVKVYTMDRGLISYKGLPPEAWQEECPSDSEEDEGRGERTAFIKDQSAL

In the case of `Cc1cc(CNC(=O)c2cc(C(=O)NCc3ccc(F)c(C)c3)ncn2)ccc1F`, the inhibition (Caspase-3 (Homo sapiens)) is reported as < 10%, the inhibition (Furin (Homo sapiens)) is reported as < 10% and the inhibition (Caspase-5 (Homo sapiens)) is reported as < 10%. The inhibition (Caspase-2 (Homo sapiens)) was < 10%, the inhibition [1] was < 10% and the inhibition (Caspase-1 (Homo sapiens)) was < 10%.

For `Cn1c(=O)n(Cc2ccc(C(=O)O)cc2)c(=O)c2cc(C#CCc3ccccc3)ccc21`, the inhibition (Caspase-3 (Homo sapiens)) was < 10%, the inhibition (Furin (Homo sapiens)) was < 10% and the inhibition (Caspase-5 (Homo sapiens)) was < 10%. For the same compound, the inhibition (Caspase-2 (Homo sapiens)) was < 10%, the inhibition [1] was > 10% and the inhibition (Caspase-1 (Homo sapiens)) was < 10%.

For `Cc1ccc(CSc2nc(O)c3c(n2)CCC3)cc1`, the inhibition (Collagenase 3 [2]) was 59%.

With `COC(=O)c1ccc(CSc2nc3c(c(=O)[nH]2)CCC3)cc1` the IC50 (Cytochrome P450 3A4) was > 20 µM, the inhibition (Collagenase 3 [2]) was 38% and the IC50 (Collagenase 3 [3]) was 2.8 µM.

For `Oc1nc(SCc2ccc(Cl)cc2)nc2c1CCC2`, the IC50 (Cytochrome P450 3A4) was > 20 µM and the IC50 (Collagenase 3 [3]) was 3.4 µM.
